Results taken from ChEMBL document CHEMBL1137992, “Long hydrocarbon chain keto diols and diacids that favorably alter lipid disorders in vivo” (J Med Chem, 2004).

Assays:
Rattus norvegicus [1] = assay: Percentage change of HDL cholesterol levels in obese female Zucker rats after 2 weeks of pre-treatment at a dose of 100 mg/kg/day; type: functional
In short: (§1)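 Obese female Zucker fatty rats were gavaged once daily with 30 or 100 mg/kg/day in 20% EtOH/80% PEG-200 for 2 weeks. Sera were collected after a 6 h fast, before dosing, at 1 week (orbital plexus) and at 2 weeks (cardiac puncture). HDL-C was total cholesterol multiplied by HDL area fraction from gel-filtration lipoprotein profiles. Reported as % change from pretreatment ± SEM.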

Rattus norvegicus [2] = assay: Percentage change of non-HDL cholesterol levels in obese female Zucker rats after 1 week of pre-treatment at a dose of 100 mg/kg/day; type: functional
In short: (§2)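 Female Zucker fatty rats [Crl:(Zuc)-faBR], 10–12 weeks old (400–500 g), acclimated 7 days and fed rodent chow. Dosed once daily by oral gavage in 20% EtOH/80% PEG-200 (v/v), at 0.25% of body weight, for 2 weeks. Blood taken after a 6-h fast: orbital plexus before dosing and at day 7, cardiac puncture at day 14. Serum lipoprotein cholesterol measured by Superose 6 gel filtration with on-line cholesterol detection. Values are % change from pretreatment, mean ± SEM.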

Rattus norvegicus [3] = assay: Percentage change of triglycerides in obese female Zucker rats after 1 week of pre-treatment at a dose of 100 mg/kg/day; type: functional; in short: as §2
Rattus norvegicus [4] = assay: Percentage change of triglycerides in obese female Zucker rats after 2 weeks of pre-treatment at a dose of 100 mg/kg/day; type: functional; in short: as §2
Rattus norvegicus [5] = assay: Percentage change of HDL cholesterol levels in obese female Zucker rats after 1 week of pre-treatment at a dose of 100 mg/kg/day; type: functional; in short: as §1
Rattus norvegicus [6] = assay: Percentage change of non-HDL cholesterol levels in obese female Zucker rats after 2 weeks of pre-treatment at a dose of 100 mg/kg/day; type: functional; in short: as §2
[7] = Concentration required for inhibition of lipid synthesis in primary cultures of rat hepatocytes at 300 uM; not active; type: functional; conditions: Hepatocyte
In short: (§3)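 Primary hepatocytes from male Sprague-Dawley rats (Seglen isolation), plated at 1.5×10^5 cells/cm² on collagen in serum-containing DMEM, switched to serum-free medium after 4 h, grown overnight to monolayers. Cells incubated 4 h with 0.25 μCi [1-14C]acetate/well (1 Ci/mol final) plus 0, 1, 3, 10, 30, 100 or 300 μM compound. Lipids extracted into scintillant and counted; IC50 taken from lipid synthesis rates.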

Rattus norvegicus [8] = assay: Percentage change of HDL cholesterol levels in obese female Zucker rats after 2 weeks of pre-treatment at a dose of 30 mg/kg/day; type: functional; in short: as §1
Rattus norvegicus [9] = assay: Percentage change of non-HDL cholesterol levels in obese female Zucker rats after 1 week of pre-treatment at a dose of 30 mg/kg/day; type: functional; in short: as §2
Rattus norvegicus [10] = assay: Percentage change of triglycerides in obese female Zucker rats after 1 week of pre-treatment at a dose of 30 mg/kg/day; type: functional; in short: as §2
Rattus norvegicus [11] = assay: Percentage change of non-HDL cholesterol levels in obese female Zucker rats after 2 weeks of pre-treatment at a dose of 30 mg/kg/day; type: functional; in short: as §2
Rattus norvegicus [12] = assay: Percentage change of triglycerides in obese female Zucker rats after 2 weeks of pre-treatment at a dose of 30 mg/kg/day; type: functional; in short: as §2
[13] = Concentration required for inhibition of lipid synthesis in primary cultures of rat hepatocytes; value ranges from 100-300 uM; type: functional, cell-based; conditions: Hepatocyte; in short: as §3
Rattus norvegicus [14] = assay: Percentage change of HDL cholesterol levels in obese female Zucker rats after 1 week of pre-treatment at a dose of 30 mg/kg/day; type: functional; in short: as §1
[15] = Concentration required for inhibition of lipid synthesis in primary cultures of rat hepatocytes; type: functional, cell-based; conditions: Hepatocyte; in short: as §3
[16] = Concentration required for inhibition of lipid synthesis in primary cultures of rat hepatocytes; value ranges from 3-10 uM; type: functional, cell-based; conditions: Hepatocyte; in short: as §3
Rattus norvegicus [17] = assay: Percentage change of non-HDL cholesterol levels in obese female Zucker rats after 1 week of treatment at a dose of 100 mg/kg/day; type: functional; conditions: in the assay text read “30 mg/kg/day” for “100 mg/kg/day”; in short: as §2
Rattus norvegicus [18] = assay: Percentage change of non-HDL cholesterol levels in obese female Zucker rats after 1 week of pre-treatment at a dose of 59 mg/kg/day; type: functional; in short: as §2
Rattus norvegicus [19] = assay: Percentage change of non-HDL cholesterol levels in obese female Zucker rats after 2 weeks of pre-treatment at a dose of 59 mg/kg/day; type: functional; in short: as §2
Rattus norvegicus [20] = assay: Percentage change of HDL cholesterol levels in obese female Zucker rats after 1 week of pre-treatment at a dose of […]; type: functional
Rattus norvegicus [21] = assay: Percentage change of triglycerides in obese female Zucker rats after 2 weeks of pre-treatment at a dose of 59 mg/kg/day; type: functional; in short: as §2
Rattus norvegicus [22] = assay: Percentage change of triglycerides in obese female Zucker rats after 1 week of pre-treatment at a dose of 59 mg/kg/day; type: functional; in short: as §2
Rattus norvegicus [23] = assay: Percentage change of HDL cholesterol levels in obese female Zucker rats after 2 weeks of pre-treatment at a dose of 59 mg/kg/day; type: functional

Structure (SMILES)	Change (Rattus norvegicus [1])	Change (Rattus norvegicus [2])	Change (Rattus norvegicus [3])	Change (Rattus norvegicus [4])	Change (Rattus norvegicus [5])	Change (Rattus norvegicus [6])	IC50 [15]	further results
CC(CCCCC(=O)CCCCC(C)(C(=O)O)c1ccccc1)(C(=O)O)c1ccccc1 (stereo unspecified)	45%	36%	-36%	-8%	43%	79%	–	inhibition at 300 µM [7]: < 50%
CC(CO)(CCCCC(=O)CCCCC(C)(CO)c1ccccc1)c1ccccc1 (stereo unspecified)	–	–	–	–	–	–	–	Change (Rattus norvegicus [8]): -27%; Change (Rattus norvegicus [9]): -30%; Change (Rattus norvegicus [10]): -25%; Change (Rattus norvegicus [11]): 31%; Change (Rattus norvegicus [12]): 21%; IC50 [13]: < 300 µM; Change (Rattus norvegicus [14]): 0%
CCCCCCCCCCCCCCSCC(=O)O [TETRADECYLTHIOACETIC ACID]	–	–	–	–	–	–	43 µM	–
CC(C)(CCCCC(=O)CCCC(C)(C)C(=O)O)C(=O)O	–	–	–	–	–	–	8 µM	Change (Rattus norvegicus [8]): 4%; Change (Rattus norvegicus [9]): -17%; Change (Rattus norvegicus [10]): -2%; Change (Rattus norvegicus [11]): 93%; Change (Rattus norvegicus [12]): 23%; Change (Rattus norvegicus [14]): 7%
Cc1ccc(C(C)(CCCCC(=O)CCCCC(C)(C(=O)O)c2ccc(C)cc2)C(=O)O)cc1 (stereo unspecified)	–	–	–	–	–	–	–	Change (Rattus norvegicus [8]): 10%; Change (Rattus norvegicus [9]): 0%; Change (Rattus norvegicus [10]): -11%; Change (Rattus norvegicus [11]): 47%; Change (Rattus norvegicus [12]): 12%; IC50 [13]: < 300 µM; Change (Rattus norvegicus [14]): 0%
CC(C)(CO)CCCCC(=O)CCCCC(C)(CO)c1ccccc1 (stereo unspecified)	–	–	–	–	–	–	1 µM	Change (Rattus norvegicus [8]): -5%; Change (Rattus norvegicus [9]): 17%; Change (Rattus norvegicus [10]): 18%; Change (Rattus norvegicus [11]): -8%; Change (Rattus norvegicus [12]): -8%; Change (Rattus norvegicus [14]): -18%
CC(C)(CO)CCCCC(=O)CCCC(C)(C)CO	48%	-26%	-40%	-12%	47%	4%	–	IC50 [16]: < 10 µM
Cc1ccc(C(C)(CO)CCCCC(=O)CCCCC(C)(CO)c2ccc(C)cc2)cc1 (stereo unspecified)	–	–	–	–	–	–	–	Change (Rattus norvegicus [8]): -2%; Change (Rattus norvegicus [9]): 61%; Change (Rattus norvegicus [10]): 15%; Change (Rattus norvegicus [11]): 46%; Change (Rattus norvegicus [12]): 0%; IC50 [13]: < 300 µM; Change (Rattus norvegicus [14]): -3%
CC(C)(CO)CCCCCCC(=O)CCCCCCC(C)(C)CO	–	–	–	–	–	–	2 µM	Change (Rattus norvegicus [17]): -50%
CC(C)OC(=O)C(C)(C)Oc1ccc(C(=O)c2ccc(Cl)cc2)cc1 [FENOFIBRATE]	-14%	19.8%	6%	-8%	-41%	11.6%	–	–
CC(C)(CCCCCC(=O)CCCCC(C)(C)C(=O)O)C(=O)O	72%	-30%	-65%	-62%	240%	-51%	3 µM	–
CC(CO)(CCCCCC(=O)CCCCCC(C)(CO)c1ccccc1)c1ccccc1 (stereo unspecified)	10%	29%	24%	1%	2%	9%	93 µM	–
CC(C)(CCCCCCCC(=O)CCCCCCCC(C)(C)C(=O)O)C(=O)O	86%	-81%	-85%	-63%	44%	-45%	5 µM	–
CC(C)(CO)CCCCCC(=O)CCCCCC(C)(C)CO	–	-91%	-92%	-92%	77%	-88%	3 µM	–
CC(C)Cc1ccc(C(C)(CCCCC(=O)CCCCC(C)(C(=O)O)c2ccc(CC(C)C)cc2)C(=O)O)cc1 (stereo unspecified)	62%	-40%	-63%	-66%	11%	-44%	–	IC50 [13]: < 300 µM
CC(C)(CCCCCCC(=O)CCCCCCC(C)(C)C(=O)O)C(=O)O	–	–	–	–	–	–	9 µM	–
CC(C)Cc1ccc(C(C)(CO)CCCCC(=O)CCCCC(C)(CO)c2ccc(CC(C)C)cc2)cc1 (stereo unspecified)	6%	27%	-10%	-15%	-5%	34%	–	inhibition at 300 µM [7]: < 50%
CC(C)(CO)CCCC(=O)CCCC(C)(C)CO	2%	-22%	-31%	10%	24%	28%	27 µM	–
CC(C)(Cc1cccc(C(=O)c2cccc(CC(C)(C)C(=O)O)c2)c1)C(=O)O	–	–	–	–	–	–	–	Change (Rattus norvegicus [18]): -43%; Change (Rattus norvegicus [19]): 34%; Change (Rattus norvegicus [20]): 2%; Change (Rattus norvegicus [21]): 7%; Change (Rattus norvegicus [22]): -24%; Change (Rattus norvegicus [23]): 7%
CC(C)(CO)CCCCCC(=O)CCCCC(C)(C)CO	78%	-70%	-85%	-87%	78%	-78%	2 µM	–
CC(C)(CO)Cc1cccc(C(=O)c2cccc(CC(C)(C)CO)c2)c1	-11%	-14%	-29%	-8%	1%	-5%	52 µM	–
CC(CCCC(=O)CCCC(C)(C(=O)O)c1ccccc1)(C(=O)O)c1ccccc1 (stereo unspecified)	12%	36%	10%	27%	-4%	65%	–	inhibition at 300 µM [7]: < 50%
CC(CO)(CCCC(=O)CCCC(C)(CO)c1ccccc1)c1ccccc1 (stereo unspecified)	-11%	-18%	-20%	-17%	-14%	-32%	–	IC50 [13]: < 300 µM
